KCNQ1 act = potentiators or activators of KCNQ1 channel, primary screen, cell-based, thallium flux, high-throughput; B-score at 10 µM; AID 2648, 2010; 310,000 compounds, 0.35% hits; Potassium voltage-gated channel subfamily KQT member 1 (Homo sapiens), P51787; CHO-K1 KCNQ1, thallium flux FluxOR fluorescence; active compounds read high;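 active = fluorescence ratio B-score, a plate-corrected score, at least three library SD, with initial intensity B-score within 5 SD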
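System: Stable KCNQ1 CHO-K1 line | Incubation: 90 min dye loading and 20 min compound exposure, both at room temperature | Measure: Ratio B score | Medium: Assay buffer for compound exposure, DMSO matched across wells | Compound dosing: Single-concentration screen | Probe or stimulus: K+/Tl+ depolarizing stimulus | Measured by: Kinetic FluxOR fluorescence, 10 s baseline plus 110 s post-stimulus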
KCNQ1 block = inhibitors of human KCNQ1 channel, primary screen, cell-based, thallium flux, high-throughput; CHO-K1 KCNQ1, FluxOR thallium flux fluorescence; active compounds read high; B-score at 10 µM; 310,000 compounds, 1.3% hits; AID 2642, 2010;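 active = compounds whose thallium flux B-score, printed positive for inhibition, exceeds three library SD while starting fluorescence stays within three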;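 note: channel opened by potassium depolarization with thallium stimulus after 20 min compound exposure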
hERG rescue = hERG rescue from dofetilide block, primary screen, cell-based, CHO-hERG, FluxOR thallium flux, dofetilide IC70; 310,000 compounds, 0.51% hits; Voltage-gated inwardly rectifying potassium channel KCNH2 (Homo sapiens), Q12809; dofetilide IC70 present; activation (rescue from dofetilide block), less the hit threshold, % at 10 µM; AID 1511, 2009;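 active = activation above the mean of controls blocked by dofetilide plus 5 SD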;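 note: thallium influx through hERG after potassium depolarization seen as dye fluorescence rise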
KCNK3 inh = human KCNK3 channel inhibitors, primary screen, CHO cells, FluxOR thallium flux, B-score. FluxOR fluorescence; active compounds read low. Potassium channel subfamily K member 3 (Homo sapiens), O14649. B-score at 10 µM. 340,000 compounds, 0.84% hits;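 active = B-score under library mean minus 4 SD, starting fluorescence ratio at most library mean plus 5 SD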;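 note: more negative B-score means stronger inhibition of thallium flux through KCNK3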
Cl transport mod = KCC2 cotransporter modulators, thallium flux, primary screen, cell-based, HEK293 KCC2, FluoZin-2 fluorescence, MLSMR | Solute carrier family 12 member 5 (Homo sapiens), Q9H2X9 | KCC2 cells, thallium flux FluoZin-2 fluorescence | B-score of Tl+ flux slope (higher = more flux/activation; lower = inhibition) at 10 µM | 190,000 compounds, 2.2% hits | AID 1456, 2008;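 active = thallium flux slope and its plate-corrected score both differing from the plate sample mean at a set confidence after two filtering rounds, in either direction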;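 note: slope of fluorescence scaled to starting intensity during 10 to 20 s after thallium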
KCNK9 block = KCNK9 potassium channel inhibitors, primary screen, HEK293 cells, thallium flux; AID 488922, 2010; B-score at 10 µM; FluxOR thallium flux fluorescence; active compounds read low; Potassium channel subfamily K member 9 (Homo sapiens), Q9NPC2; 310,000 compounds, 1.2% hits;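 active = ratio B-score over 3 SD below the library mean, with starting fluorescence within 5 SD of its mean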;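 note: negative B-score means less thallium flux so channel inhibition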
KCC2 secondary = KCC2 modulators in sodium-free buffer, confirmation, cell-based, HEK293 KCC2, thallium flux, secondary assay; shares compounds with Cl transport mod; FluoZin2 fluorescence; active compounds read high; normalised thallium flux (F/F0 slope) at 10 µM; 3,700 compounds, 15% hits;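 active = thallium flux slope above the same plate's solvent-only control mean plus 3 SD; inconclusive = the two replicate wells disagree; inactive = no significant difference from solvent-only control wells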
KCC2 bumet counter = thallium flux persisting under bumetanide in KCC2 cells, confirmation, counter-screen for KCC2 modulator project, cell-based, HEK293 KCC2, FluoZin2, secondary assay 3; normalized thallium flux at 10 µM; AID 1714, 2009; shares compounds with Cl transport mod; 3,700 compounds, 49% hits; HEK293-KCC2 + bumetanide/ouabain; active compounds read high;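 active = thallium entry rate above the same plate's blocked-transporter control wells by more than 3 SD; inconclusive = the two repeat wells disagree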;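 note: raw slope of fluorescence over initial fluorescence between 10 and 20 s after thallium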
KCC2 sec2 = KCC2 modulators without ouabain present, confirmation, cell-based, HEK293 KCC2, thallium flux, FluoZin2, secondary assay 2 | shares compounds with Cl transport mod | thallium flux FluoZin2 fluorescence; actives lie on both sides; F/F0 rise rate, 10–20 s post-thallium | normalized thallium flux at 10 µM | 3,700 compounds, 23% hits | AID 1715, 2009;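 active = thallium flux slope more than 3 SD above or below the plate's solvent-only control mean, mostly below; inconclusive = the two repeat wells disagreed; inactive = no significant shift from solvent-only controls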
HEK293 Tl flux = thallium flux modulation in parental HEK cells, confirmation, counter-screen for KCC2 modulator project, cell-based, counterscreen 1 | 3,700 compounds, 46% hits | AID 1716, 2009 | HEK293 parental cells, thallium flux FluoZin2, ouabain; baseline-ratio fluorescence slope, 10–20 s after thallium | shares compounds with Cl transport mod | thallium flux rate (normalised fluorescence) at 10 µM;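 active = thallium flux rate significantly above the same plate's solvent-only control wells, beyond their mean plus 3 SD; inconclusive = the two replicate wells gave conflicting results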
KCC2 retest ouab = KCC2 inhibitors and activators, ouabain retest, confirmation, HEK-KCC2 cells | shares compounds with Cl transport mod | HEK293-KCC2, thallium flux FluoZin2 fluorescence; bidirectional: low = inhibitor, high = activator | 3,700 compounds, 48% hits | raw Tl+ flux slope (below DMSO = inhibition, above = activation) at 10 µM;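 active = thallium flux slope beyond 3 SD from same-plate DMSO control mean in most replicates, usually higher, sometimes lower; inconclusive = repeat tests gave conflicting results; inactive = no significant difference from controls in most replicates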;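 note: slope of initial-normalized fluorescence between seconds 10 and 20 after thallium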
HEK counter2 = native HEK Tl+ uptake effects, second counter-screen – HEK cells, counterscreen 2, counter-screen for KCC2 modulator project, confirmation | shares compounds with Cl transport mod | HEK293 parental, thallium flux FluoZin-2 fluorescence slope | thallium flux slope at 10 µM | 3,700 compounds, 33% hits;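 active = thallium flux slope above the same plate's solvent-control mean plus 3 SD in both duplicate wells; inconclusive = duplicate wells that disagreed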;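 note: run without ouabain in cells lacking the KCC2 cotransporter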
Hits are given with their value; - = inactive; ? = inconclusive; . = no result given. Most compounds without a hit are left out; they make up all but 4.1% or so of the library.

SMILES	KCNQ1 act	KCNQ1 block	hERG rescue	KCNK3 inh	Cl transport mod	KCNK9 block	KCC2 secondary	KCC2 bumet counter	KCC2 sec2	HEK293 Tl flux	KCC2 retest ouab	HEK counter2
CC1=C(C(=O)Nc2ccccc2)C(c2ccco2)C(C#N)=C(SCc2ccccc2)N1 (configuration not stated)	-	11	-	.	.	-	-	-	-	-	-	-
CN(CC(=O)Nc1ccccc1Cl)C(=O)CSc1nncn1C	-	-	-	-	.	-	.	.	.	.	.	.
CCOC(=O)C(NC(=O)c1ccccc1Cl)(Nc1ccc(C)c(C)c1)C(F)(F)F (configuration not stated)	-	-	-	-	-	-	.	.	.	.	.	.
Cc1ccccc1C(=O)NC(=S)Nc1ccccc1C(=O)O	-	-	-	-	-	-	.	.	.	.	.	.
O=C(NCc1ccccn1)C(=O)Nc1nc(C23CC4CC(CC(C4)C2)C3)cs1	-	-	-	-	16	-	-	0.014	-	0.026	0.026	0.015
O=C(c1ccc(COc2ccc(Cl)cc2)o1)N1N=C(C(F)F)CC1(O)C(F)F (configuration not stated)	-	-	-	-	-	-	.	.	.	.	.	.
O=c1[nH]c2ccc(S(=O)(=O)N3CCCCC3)cc2[nH]1	-	-	-	-	-	-	.	.	.	.	.	.
Cc1cc(NC(=S)NC(=O)c2ccco2)c2ccccc2n1	-	-	-	-	29	-	?	0.084	0.066	0.056	0.071	0.058
S=C(Nc1cc(Cl)ccc1Oc1ccccc1)N1CCN(c2ccccn2)CC1	-	-	-	-	.	-	.	.	.	.	.	.
CN1CCN(c2ncnc3sc(-c4ccccc4)cc23)CC1	-	-	-	-	.	-	.	.	.	.	.	.
Cc1ccc(Nc2nc(=O)c3cccnc3s2)c(Br)c1	-	-	-	-	29	-	-	0.038	?	0.02	0.038	0.021
C=CCn1c(-c2ccco2)n[nH]c1=S	-	-	-	-	.	-	-	-	-	-	-	-
CCN(CC(=O)Nc1cc(Cl)ccc1C)C(=O)CCOc1ccc(C)cc1	-	-	-	-	.	-	.	.	.	.	.	.
O=c1c2ccccc2[nH]c(=S)n1CCCN1CCOCC1	-	-	-	-	-	-	.	.	.	.	.	.
S=c1nc(SCc2ccccc2)[nH]c2ccccc12	54	-	74	-	120	-	0.019	0.098	0.1	0.11	0.095	0.1
CCOC(=O)c1ccc(N2CCCCC2)c(NS(=O)(=O)c2ccc(C)cc2)c1	-	-	-	-	-	-	.	.	.	.	.	.
COn1c(SC2CCCCC2)nc2ccccc2c1=O	-	-	-	-	2.6	-	?	0.014	-	0.012	?	-
N#Cc1c(Cl)nc(SCc2ccccc2)nc1-c1ccccc1	.	.	.	.	-4.91	.	-	-	0.0236	0.00549	0.014	0.00834
CC1CN(S(=O)(=O)c2ccc(C(=O)N(CCCN(C)C)c3nc4c(Cl)cccc4s3)cc2)CC(C)O1 (configuration not stated)	-	-	-	-	.	-	.	.	.	.	.	.
Cc1[nH]c2ccccc2c1/C=C/c1nc2ccccc2c(=O)n1CCO	-	-	-	-	-4.2	-	-	0.0024	-	-	?	-
Cn1c(N)c(N=O)c(=O)n(C)c1=S	.	.	.	-	.	.	.	.	.	.	.	.
COc1cccc(NC(=O)C2COc3ccccc3O2)c1 (configuration not stated)	-	-	-	-	.	-	.	.	.	.	.	.
COc1ccc(/C=C/c2cc(O)cc(OC3OC(CO)C(O)C(O)C3O)c2)cc1 (configuration not stated)	.	.	.	-	.	.	.	.	.	.	.	.
COc1ccc(OCc2n[nH]c(=S)o2)cc1	-	-	-	-	-	-	.	.	.	.	.	.
O=c1nc(SCc2ccccc2Cl)nc(-c2ccc(Cl)cc2)[nH]1	-	-	-	-	67	-	-	-	-	?	?	-
SMILES	KCNQ1 act	KCNQ1 block	hERG rescue	KCNK3 inh	Cl transport mod	KCNK9 block	KCC2 secondary	KCC2 bumet counter	KCC2 sec2	HEK293 Tl flux	KCC2 retest ouab	HEK counter2
N#C/C(=C(O)\C=C\c1ccccc1)c1nc2ccccc2[nH]1	-	-	-	-	6.6	-	-	-	?	-	-	-
COc1ccc(CC(=O)NCC2CCCN(Cc3ccc(SC)cc3)C2)cc1 (configuration not stated)	-	-	-	-	.	-	.	.	.	.	.	.
Cc1nn(-c2ccccc2)nc1C(=O)c1c(C)[nH]n(-c2ccccc2)c1=O	-	-	-	-	11	-	0.015	0.029	-	?	0.034	?
COc1cc(C2NC(=O)CCC2[N+](=O)[O-])cc(OC)c1OC (configuration not stated)	-	-	-	-	.	-	.	.	.	.	.	.
Oc1c(N=NC(=S)Nc2ccccc2F)c2ccccc2n1Cc1ccccc1F	23	-	28.9	-	11.2	-	-	0.034	-	0.0117	0.0255	?
O=C(Nc1ccccc1)O/N=C/c1ccccc1Cl	-	-	-	-	-5.7	-	-	-	-	-	-	-
Cc1cc(Br)ccc1OCC(=O)NNC(=O)C(=O)Nc1ccccc1	92	-	51	-	.	-	0.022	0.093	?	0.087	0.075	0.072

High-throughput results as filed in PubChem.
